According to PMC6889220 (ACS chemical neuroscience, 2019):
Where two headings read alike, the source gives them in different places.

How the values were obtained:
[1] = biological target: human serum albumin (hSA) (Homo sapiens, UniProt P02768); test: Isothermal titration calorimetry with human serum albumin; type: binding
Procedure, shortened: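 The calorimeter cell held 20 μM human serum albumin in PBS (150 mM NaCl, 20 mM sodium phosphate, pH 7.4), with ddH2O in the reference cell. The titrant was 0.22 mM test compound, made as a filtered saturated PBS solution with concentration checked by UV absorbance. Injections were spaced 300 s apart at 30 °C. Data were corrected for heats of dilution and fitted to a single set of independent sites. Ka from triplicate runs was averaged.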

[2] = biological target: T1, recombinant human α2A -R (Homo sapiens, UniProt P08913); test: [3H]clonidine radioligand competitive binding assay; settings: Kd with the Cheng–Prusoff correction, 15 nM [3H]-clonidine
T1 sequence (P08913 1-465): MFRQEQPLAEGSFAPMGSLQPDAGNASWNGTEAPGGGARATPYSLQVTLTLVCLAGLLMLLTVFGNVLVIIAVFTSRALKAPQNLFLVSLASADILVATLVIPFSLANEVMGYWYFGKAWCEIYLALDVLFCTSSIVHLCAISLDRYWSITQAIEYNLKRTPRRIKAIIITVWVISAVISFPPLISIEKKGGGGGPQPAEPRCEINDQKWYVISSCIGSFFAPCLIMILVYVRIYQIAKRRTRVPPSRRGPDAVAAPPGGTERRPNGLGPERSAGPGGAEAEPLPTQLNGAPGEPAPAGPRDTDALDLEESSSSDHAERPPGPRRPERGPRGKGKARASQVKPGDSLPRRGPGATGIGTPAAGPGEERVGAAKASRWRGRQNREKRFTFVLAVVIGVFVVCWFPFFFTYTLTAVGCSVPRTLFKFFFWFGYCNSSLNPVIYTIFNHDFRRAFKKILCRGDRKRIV

[3] = biological target: T2, human α2A adrenergic receptor (Homo sapiens, UniProt P08913); test: [35S]GTPγS binding assay; type: biochemical; settings: 1 μM RX 821002 (selective α2 antagonist)
T2 sequence (P08913 1-465): T1 sequence (P08913 1-465)

[4] = tested on: Xenopus laevis tadpoles; test: Hypnotic activity Xenopus laevis tadpole bioassay; type: in vivo; settings: for EC50: Xenopus laevis
Procedure, shortened: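 Albino tadpoles at stages 45–47, 10 per dish, kept at 21–22 °C. They were exposed for 30 min to graded concentrations of test compound, with or without 10 μM atipamezole, in E3 artificial pond water containing <0.01% (v/v) DMSO. Loss of spontaneous movement was scored. Animals were then moved to fresh pond water and watched for toxicity. Each concentration was run in triplicate and reported as mean ± SEM.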

[5] = tested on: albumin; settings: cited from earlier work
[6] = 0.5 h, read-out: hypnotic EC50 (loss of spontaneous movement)

Chain of human serum albumin (hSA) (P02768 25-609): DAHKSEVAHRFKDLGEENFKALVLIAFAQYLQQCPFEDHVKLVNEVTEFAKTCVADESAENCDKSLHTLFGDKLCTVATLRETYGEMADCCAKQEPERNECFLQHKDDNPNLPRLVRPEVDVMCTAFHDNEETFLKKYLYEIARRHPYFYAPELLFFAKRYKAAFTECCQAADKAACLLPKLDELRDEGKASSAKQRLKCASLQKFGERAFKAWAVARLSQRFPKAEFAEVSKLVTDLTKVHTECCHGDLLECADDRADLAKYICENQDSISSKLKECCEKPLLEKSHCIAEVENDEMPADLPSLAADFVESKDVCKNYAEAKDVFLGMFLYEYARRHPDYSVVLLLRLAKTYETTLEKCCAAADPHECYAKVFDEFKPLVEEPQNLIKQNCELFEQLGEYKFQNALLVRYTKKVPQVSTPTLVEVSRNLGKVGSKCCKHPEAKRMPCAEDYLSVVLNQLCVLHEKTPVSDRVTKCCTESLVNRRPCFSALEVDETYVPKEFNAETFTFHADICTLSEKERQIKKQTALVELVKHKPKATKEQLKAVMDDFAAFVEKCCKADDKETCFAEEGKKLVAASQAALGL

Compound `CC(c1cccc(C2(C(F)(F)F)N=N2)c1)c1cnc[nH]1` (stereo not drawn) [azi-medetomidine, 5-(1-(3-(3-(trifluoromethyl)-3H-diazirine-3-yl)phenyl)ethyl)-1H-imidazole] has a Kd [1] of 29 µM, a Kd ([2]; with UV exposure (350 nm light, 30 min)) of 3.68 nM and a Kd ([2]; without UV) of 2.1 nM. The “α2A-R activity in the presence of RX 821,002” value [3] was “eliminated all α2A -R activity”, the EC50 [4, 6] was 4650 nM and the “toxicity in Xenopus tadpoles” value ([4]; observed after transfer to fresh pond water) was “did not display any frank toxicity”.

In the case of `Cc1cccc([C@H](C)c2cnc[nH]2)c1C` [dexmedetomidine, reference compound], the EC50 [4, 6] is given as 860 nM, the EC50 ([4]; read-out: behavioral EC50 in Xenopus tadpoles) is given as 800 nM and the “fraction bound to albumin in plasma” value [5] is given as > 90%.
